The target of series [1] is Metabotropic glutamate receptor 5 (Homo sapiens) (UniProt P41594). The series can be described thus: Activity at human mGlu5 receptor expressed in HEK293 cells co-expressing Gi/Gq assessed as effect on intracellular calcium level up to 10 uM after 10 mins by Fluo4-AM dye based fluorescence assay. The series is classed as functional, cell-based. In a few lines: (§1)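 HEK-293 cells transiently expressing the human mGluR with a promiscuous or chimeric G protein were serum-starved 3 h and loaded 1.5 h with 1 μM Fluo4-AM. Compound alone was added in assay buffer, and calcium fluorescence (ex 485/em 525) was recorded for 10 min as agonist readout.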

For series [2] the target is unchanged. The series can be described thus: Activity at human mGlu5 receptor expressed in HEK293 cells co-expressing Gi/Gq assessed as effect on EC20/EC80 glutamate-induced intracellular calcium level up to 10 uM preincubated for 10 mins followed by glutamate addition measured for 3 mins by Fluo4-AM dye based fluorescence assay. Type of series: functional, cell-based. The gist of the method:
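HEK-293 cells were electroporated with the human mGluR plus a promiscuous or chimeric G protein and cultured 24 h, then serum-starved 3 h. Cells were loaded 1.5 h with 1 μM Fluo4-AM in HBSS/HEPES buffer with probenecid and 0.1% BSA. Compound was added for 10 min, then glutamate at EC20 (PAM) or EC80 (NAM), and fluorescence (ex 485/em 525) was read for 3 min.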

For series [3], the target named is Metabotropic glutamate receptor 1 (Homo sapiens) (UniProt Q13255). Put plainly: Activity at human mGlu1 receptor expressed in HEK293 cells co-expressing Gi/Gq assessed as effect on intracellular calcium level up to 10 uM after 10 mins by Fluo4-AM dye based fluorescence assay. The series is classed as functional, cell-based. The gist of the method: as §1
In series [4] the target is Metabotropic glutamate receptor 7 (Homo sapiens) (UniProt Q14831). Put plainly: Activity at human mGlu7 receptor expressed in HEK293 cells co-expressing Gi/Gq assessed as effect on intracellular calcium level up to 10 uM after 10 mins by Fluo4-AM dye based fluorescence assay. The series is classed as functional, cell-based. In a few lines: as §1
(A change in cytosolic calcium serves as a functional read-out for many receptors and channels.)

For series [5], the target named is T1, Metabotropic glutamate receptor 4 (Homo sapiens, UniProt Q14833). Put plainly: Agonist activity at recombinant human mGlu4 receptor expressed in HEK293 cells co-expressing chimeric Gi/Gq protein assessed as increase in calcium flux at 3 uM after 10 mins by Fluo4-AM dye based fluorescence assay relative to control. Type of series: functional, cell-based. In a few lines: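 Human mGluR4 co-expressed in HEK293 cells with the chimeric Gi/Gq (GqTOP) protein, loaded with Fluo4-AM. Compound was added alone and calcium signal recorded for 10 min, compared with the buffer-evoked basal signal.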

Series [6] is filed under the species Rattus norvegicus. The series can be described thus: Activity at kainate glutamate receptor in rat cerebral cortex at 10 uM. In a few lines:
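Inhibition of orthosteric ligand binding to NMDA, AMPA and kainate receptors on rat cerebral cortex membranes, tested up to 10 μM.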

The target in series [7] is Metabotropic glutamate receptor 4 (Rattus norvegicus) (UniProt P31423). The series can be described thus: Positive allosteric modulation of rat mGlu4 receptor expressed in HEK293 cells co-expressing Gi/Gq assessed as increase in glutamate-induced calcium flux preincubated for 10 mins followed by glutamate addition measured for 3 mins by Fluo4-AM dye based fluorescence assay relative to control. Type of series: functional, cell-based.

A short description of series [8]: Ratio of drug level in Sprague-Dawley rat brain to plasma at 30 mg/kg, ip after 30 mins post dose administered as single dose by LC-MS/MS analysis. As to conditions: read-out: BPR. Type of series: ADME, organism-based. The gist of the method:
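Single dose ip (10 or 30 mg/kg, rat) or oral (10 mg/kg, rat or mouse); plasma Cmax, Tmax, half-life, AUC0−inf derived; brain concentration and brain/plasma ratio at 30 min postdose. Mean of 3 rats or 2 mice.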

A short description of series [9]: Drug uptake in Sprague-Dawley rat brain at 30 mg/kg, ip after 30 mins. The series is classed as ADME, organism-based. As to conditions: read-out: Drug uptake.
A short description of series [10]: Volume of distribution in Sprague-Dawley rat at 1 mg/kg, iv administered as single dose by LC-MS/MS analysis. Type of series: ADME, organism-based. As to conditions: in vivo. In a few lines: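 Single intravenous dose: rats 1 mg/kg, mice 2 mg/kg. Plasma concentration–time data yielded Cmax, t1/2, AUC0−∞, plasma clearance and volume of distribution. Values are mean ±SEM of 3 animals.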

Series [11] can be described thus: Plasma concentration in Sprague-Dawley rat at 30 mg/kg, ip after 120 mins. Type of series: ADME, organism-based. The gist of the method:
(§2)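 Rats dosed 30 mg/kg ip; plasma sampled over time, brain measured at 30 and 60 min; brain/plasma ratio averaged over 30 and 60 min.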

Series [12] deals with Mus musculus. Put plainly: Half life in C57BL/6 mouse at 2 mg/kg, iv administered as single dose by LC-MS/MS analysis. Type of series: ADME, organism-based. As to conditions: in vivo. The gist of the method:
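Single iv dose, 1 mg/kg in rat or 2 mg/kg in mouse; plasma PK parameters derived; brain/plasma ratio taken at 1 h postdose (rat) or 30 min postdose (mouse). Mean of 3 rats; 2 mice for mouse Cmax and brain/plasma.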

For series [13], the target named is T1, Metabotropic glutamate receptor 4. Put plainly: Positive allosteric modulation of recombinant human mGlu4 receptor expressed in HEK293 cells co-expressing Gi/Gq assessed as increase in glutamate-induced calcium flux preincubated for 10 mins followed by glutamate addition measured for 3 mins by Fluo4-AM dye based fluorescence assay. The series is classed as functional, cell-based. As to conditions: read-out: EC50.

Series [14] concerns the target Metabotropic glutamate receptor 4 (Rattus norvegicus, UniProt P31423). The series can be described thus: Positive allosteric modulation of rat mGlu4 receptor expressed in HEK293 cells co-expressing Gi/Gq assessed as increase in glutamate-induced calcium flux preincubated for 10 mins followed by glutamate addition measured for 3 mins by Fluo4-AM dye based fluorescence assay. The series is classed as functional, cell-based.

Series [15] in a line: Ratio of drug uptake in Sprague-Dawley rat brain at 10 mg/kg, po to EC50 for rat mGlu4 receptor expressed in HEK293 cells. In a few lines: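 Rats received a single ip or oral dose. Brain concentration was measured 30 min postdose, mean of 3 rats, and divided by the EC50 measured in cell lines overexpressing rat mGluR4.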
The test system of series [16] is Rattus norvegicus. Put plainly: Toxicity in 6-OHDA induced parkinsonian motor deficit Sprague-Dawley rat model assessed as induction of overacting rearing behavior up to 30 mg/kg, ip. As to conditions: in vivo. Type of series: organism-based.
Series [17] in a line: Tmax in Sprague-Dawley rat plasma at 10 mg/kg, ip administered as single dose by LC-MS/MS analysis. The series is classed as ADME, organism-based. In a few lines:
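Single-dose plasma PK after ip (10 or 30 mg/kg) or oral (10 mg/kg) dosing in rats, and oral 10 mg/kg dosing in mice. […] Values are mean ±SEM of 3 rats or 2 mice.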

The nature of series [18]: Cmax in C57BL/6 mouse at 2 mg/kg, iv administered as single dose by LC-MS/MS analysis. The series is classed as ADME, organism-based. As to conditions: in vivo. Further details: dose 2 mg/kg, route intravenous.
Series [19] in a line: Plasma concentration in Sprague-Dawley rat at 30 mg/kg, ip after 60 mins. Type of series: ADME, organism-based. The gist of the method: as §2
Series [20] can be described thus: AUC (0 to infinity) in Sprague-Dawley rat plasma at 30 mg/kg, ip administered as single dose by LC-MS/MS analysis. The series is classed as ADME, organism-based. Further details: dose 30 mg/kg, time infinity, route intraperitoneal. In a few lines: (§3)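 Rats dosed ip at 10 or 30 mg/kg. Plasma Cmax, Tmax, half-life and AUC0–inf were determined. Brain concentration was measured 30 min postdose, and brain/plasma ratio was taken at 30 min. Values are the mean (±SEM) of 3 rats.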

A short description of series [21]: AUC (0 to infinity) in Sprague-Dawley rat plasma at 10 mg/kg, ip administered as single dose by LC-MS/MS analysis. The series is classed as ADME, organism-based. The arrangement: dose 10 mg/kg, time infinity, route intraperitoneal. The gist of the method:
as §3

Series [22] is described as follows: Cmax in Sprague-Dawley rat plasma at 30 mg/kg, ip administered as single dose by LC-MS/MS analysis. The series is classed as ADME, organism-based. The arrangement: dose 30 mg/kg, route intraperitoneal. The gist of the method: as §3
A short description of series [23]: Ratio of fraction unbound in Sprague-Dawley rat brain at 30 mg/kg, ip after 240 mins to EC50 for rat mGlu4 receptor expressed in HEK293 cells.

Calls of active or inactive are those of the source. The calls are words filed in the database; no cut-off is given here.

Sequence of Metabotropic glutamate receptor 5 (Homo sapiens) (P41594 21-1212 limits assumed): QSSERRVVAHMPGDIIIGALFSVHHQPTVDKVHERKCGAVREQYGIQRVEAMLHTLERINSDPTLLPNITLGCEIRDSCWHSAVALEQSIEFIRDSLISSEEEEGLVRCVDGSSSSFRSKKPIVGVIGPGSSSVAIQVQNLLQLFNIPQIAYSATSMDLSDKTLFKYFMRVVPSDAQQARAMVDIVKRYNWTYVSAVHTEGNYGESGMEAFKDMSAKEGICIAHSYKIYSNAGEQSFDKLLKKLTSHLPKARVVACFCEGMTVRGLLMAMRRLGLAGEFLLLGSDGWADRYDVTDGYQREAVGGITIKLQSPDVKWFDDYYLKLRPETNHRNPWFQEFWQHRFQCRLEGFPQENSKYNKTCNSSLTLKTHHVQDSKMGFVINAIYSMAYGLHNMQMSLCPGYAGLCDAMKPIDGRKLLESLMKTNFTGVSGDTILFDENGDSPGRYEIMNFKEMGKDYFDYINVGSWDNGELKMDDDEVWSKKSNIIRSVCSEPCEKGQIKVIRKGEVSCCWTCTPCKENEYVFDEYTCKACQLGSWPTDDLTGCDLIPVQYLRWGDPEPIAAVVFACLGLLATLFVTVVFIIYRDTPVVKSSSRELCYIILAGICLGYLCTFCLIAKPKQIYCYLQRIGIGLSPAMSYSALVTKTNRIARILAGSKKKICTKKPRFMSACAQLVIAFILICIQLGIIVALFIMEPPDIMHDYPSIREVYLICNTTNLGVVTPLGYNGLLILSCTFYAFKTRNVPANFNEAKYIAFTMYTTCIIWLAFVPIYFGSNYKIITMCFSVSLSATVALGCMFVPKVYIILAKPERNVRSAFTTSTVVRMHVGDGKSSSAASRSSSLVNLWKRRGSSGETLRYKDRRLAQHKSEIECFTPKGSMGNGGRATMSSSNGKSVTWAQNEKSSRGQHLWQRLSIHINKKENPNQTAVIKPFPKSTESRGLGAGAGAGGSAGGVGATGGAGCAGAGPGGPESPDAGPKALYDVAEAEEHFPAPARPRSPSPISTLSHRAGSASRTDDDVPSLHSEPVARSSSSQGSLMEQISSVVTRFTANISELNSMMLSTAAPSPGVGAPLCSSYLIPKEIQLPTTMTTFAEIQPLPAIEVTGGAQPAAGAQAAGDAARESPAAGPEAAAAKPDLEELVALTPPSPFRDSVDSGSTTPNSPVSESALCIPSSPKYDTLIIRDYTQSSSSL
T1 sequence (Q14833 whole entry): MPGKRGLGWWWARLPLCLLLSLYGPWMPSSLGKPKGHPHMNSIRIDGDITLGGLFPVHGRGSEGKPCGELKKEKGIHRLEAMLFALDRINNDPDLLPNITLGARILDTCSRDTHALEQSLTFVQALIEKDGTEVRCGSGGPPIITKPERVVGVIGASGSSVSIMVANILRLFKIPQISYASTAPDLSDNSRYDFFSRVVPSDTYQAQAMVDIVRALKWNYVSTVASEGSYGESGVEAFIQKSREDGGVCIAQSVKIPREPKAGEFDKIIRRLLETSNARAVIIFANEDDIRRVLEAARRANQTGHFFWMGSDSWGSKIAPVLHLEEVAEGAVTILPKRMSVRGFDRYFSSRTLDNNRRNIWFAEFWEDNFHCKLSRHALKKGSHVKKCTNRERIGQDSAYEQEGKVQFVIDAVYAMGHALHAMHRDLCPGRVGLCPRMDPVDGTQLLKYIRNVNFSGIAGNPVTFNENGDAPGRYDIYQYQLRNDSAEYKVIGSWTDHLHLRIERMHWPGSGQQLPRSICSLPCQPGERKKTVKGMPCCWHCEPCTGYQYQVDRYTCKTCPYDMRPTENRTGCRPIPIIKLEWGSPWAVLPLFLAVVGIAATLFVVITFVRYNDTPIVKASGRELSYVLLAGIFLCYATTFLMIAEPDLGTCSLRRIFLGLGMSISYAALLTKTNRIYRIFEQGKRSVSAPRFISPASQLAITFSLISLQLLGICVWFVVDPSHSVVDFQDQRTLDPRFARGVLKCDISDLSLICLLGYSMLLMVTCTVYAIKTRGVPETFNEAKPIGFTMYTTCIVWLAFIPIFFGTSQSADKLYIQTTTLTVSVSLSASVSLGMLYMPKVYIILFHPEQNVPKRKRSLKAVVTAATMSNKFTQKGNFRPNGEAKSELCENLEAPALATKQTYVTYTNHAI
Sequence of Metabotropic glutamate receptor 1 (Homo sapiens) (Q13255 19-1194 limits assumed): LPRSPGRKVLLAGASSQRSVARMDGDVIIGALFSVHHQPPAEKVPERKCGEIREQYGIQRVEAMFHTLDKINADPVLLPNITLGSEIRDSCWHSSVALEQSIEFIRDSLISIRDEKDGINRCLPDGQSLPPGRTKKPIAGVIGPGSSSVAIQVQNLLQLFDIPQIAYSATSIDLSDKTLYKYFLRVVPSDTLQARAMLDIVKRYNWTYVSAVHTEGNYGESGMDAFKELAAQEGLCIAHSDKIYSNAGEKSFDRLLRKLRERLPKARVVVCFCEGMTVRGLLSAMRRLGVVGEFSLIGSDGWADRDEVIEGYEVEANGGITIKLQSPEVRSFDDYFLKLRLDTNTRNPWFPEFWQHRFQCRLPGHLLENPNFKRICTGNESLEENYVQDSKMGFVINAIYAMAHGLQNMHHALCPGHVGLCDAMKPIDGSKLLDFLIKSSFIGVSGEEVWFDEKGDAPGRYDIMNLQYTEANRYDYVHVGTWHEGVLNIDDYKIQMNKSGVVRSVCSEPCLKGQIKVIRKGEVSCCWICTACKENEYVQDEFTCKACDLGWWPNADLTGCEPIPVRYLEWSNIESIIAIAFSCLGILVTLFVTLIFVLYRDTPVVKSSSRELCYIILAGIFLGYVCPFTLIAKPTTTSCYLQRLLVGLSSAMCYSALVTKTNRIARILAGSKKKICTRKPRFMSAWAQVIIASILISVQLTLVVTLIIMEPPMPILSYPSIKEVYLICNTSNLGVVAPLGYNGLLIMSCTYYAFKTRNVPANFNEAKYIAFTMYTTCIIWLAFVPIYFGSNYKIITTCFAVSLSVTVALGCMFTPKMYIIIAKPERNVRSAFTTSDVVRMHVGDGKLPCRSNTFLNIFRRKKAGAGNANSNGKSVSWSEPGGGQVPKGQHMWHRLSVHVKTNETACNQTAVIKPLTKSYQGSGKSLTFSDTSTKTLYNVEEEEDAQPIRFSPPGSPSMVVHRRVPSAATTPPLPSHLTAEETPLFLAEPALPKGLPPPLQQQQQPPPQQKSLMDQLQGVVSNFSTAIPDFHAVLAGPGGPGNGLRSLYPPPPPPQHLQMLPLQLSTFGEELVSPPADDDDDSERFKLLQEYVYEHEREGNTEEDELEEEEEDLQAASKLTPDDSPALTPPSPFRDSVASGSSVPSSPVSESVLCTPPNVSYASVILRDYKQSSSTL
Sequence of Metabotropic glutamate receptor 4 (Rattus norvegicus) (P31423 whole entry): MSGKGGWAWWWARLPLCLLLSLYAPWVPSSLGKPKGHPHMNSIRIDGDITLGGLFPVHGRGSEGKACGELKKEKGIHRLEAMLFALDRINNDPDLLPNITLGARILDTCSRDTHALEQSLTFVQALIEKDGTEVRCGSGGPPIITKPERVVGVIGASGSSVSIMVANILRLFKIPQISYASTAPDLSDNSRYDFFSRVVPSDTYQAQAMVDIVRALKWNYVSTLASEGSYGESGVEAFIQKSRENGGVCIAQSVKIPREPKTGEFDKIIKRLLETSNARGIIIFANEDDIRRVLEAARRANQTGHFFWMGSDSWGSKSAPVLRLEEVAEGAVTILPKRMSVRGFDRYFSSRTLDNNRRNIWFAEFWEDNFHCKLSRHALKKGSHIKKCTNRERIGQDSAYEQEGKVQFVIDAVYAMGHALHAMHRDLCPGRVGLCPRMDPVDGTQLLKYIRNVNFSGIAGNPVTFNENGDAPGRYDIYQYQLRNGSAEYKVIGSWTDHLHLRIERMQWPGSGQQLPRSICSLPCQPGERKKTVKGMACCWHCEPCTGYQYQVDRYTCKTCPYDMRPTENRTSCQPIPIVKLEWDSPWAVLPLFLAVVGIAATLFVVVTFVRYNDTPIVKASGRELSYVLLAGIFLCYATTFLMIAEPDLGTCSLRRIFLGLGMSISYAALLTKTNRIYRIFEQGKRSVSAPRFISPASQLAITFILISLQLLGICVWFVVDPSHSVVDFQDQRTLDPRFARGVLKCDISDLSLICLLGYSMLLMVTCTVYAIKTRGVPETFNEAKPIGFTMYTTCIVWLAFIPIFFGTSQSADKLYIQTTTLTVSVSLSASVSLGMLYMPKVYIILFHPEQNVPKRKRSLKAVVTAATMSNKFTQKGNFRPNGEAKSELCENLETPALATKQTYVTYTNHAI
Sequence of Metabotropic glutamate receptor 4 (Rattus norvegicus, UniProt P31423) (P31423 whole entry): as above

The term Emax denotes the size of the effect at its maximum, as opposed to the concentration needed. As to `O/N=c1\cc(-c2cc3cccn3cn2)oc2ccc(OCCN3CCOCC3)cc12` [listing 1 of 2 here], the outcome in [1], in series [2], in series [3], in series [4] and in series [6] was inactive. Moreover, the Activity in series [5] turned out to be 19%. For the same compound, the Emax in [7] was 75%.
The term Vd denotes the apparent volume that relates the amount in the body to the concentration in plasma or blood. As a reminder, the EC50 is the concentration needed to bring the measured effect to its halfway point. A word on the Tmax: it is the time at which the peak concentration occurs. The term Cmax denotes the maximum level reached in the sampled fluid or tissue. A word on the AUC(0-inf): it is the area under the concentration-time curve extrapolated to infinity. For the compound `O/N=c1\cc(-c2cc3cccn3cn2)oc2ccc(OCCN3CCOCC3)cc12` [listing 2 of 2 here], the Kp at 0.5 h in series [8] stood at 3.1. For the same compound, the concentration at 0.5 h in series [9] is 22800 ng/g. The Vd in series [10] is 6.5 L/kg. In series [11], this compound registered a concentration at 2 h of 0.535 µg/mL. In addition, the t1/2 in series [12] is recorded as 12 min. Also, the EC50 in [13] was 0.046 µM; in series [14], 0.027 µM. Moreover, the figures for the Ratio in series [15] and in series [23] were 0.3 and 0.2, respectively. The Activity result in [16] is “Non-Toxic”. Besides, the Tmax in [17] was 15 min. Moreover, the Cmax was 0.753 µg/mL in [18] and 9.32 µg/mL in [22]. Also, the concentration at 1 h in [19] stood at 3.56 µg/mL. Also, the results for the AUC(0-inf) in [20] and in series [21] were 11.3 µg·h/mL and 2.25 µg·h/mL, respectively.

These data come from ChEMBL document CHEMBL4017520, “Discovery, Structure-Activity Relationship, and Antiparkinsonian Effect of a Potent and Brain-Penetrant Chemical Series of Positive Allosteric Modulators of Metabotropic Glutamate Receptor 4” (J Med Chem, 2017).
